ChEMBL document CHEMBL2157894, “Antileishmanial bis-arylimidamides: DB766 analogs modified in the linker region and bis-arylimidamide structure-activity relationships” (Bioorg Med Chem Lett, 2012)

Columns and labels:
Leishmania donovani [1] = test: Antileishmanial activity against amastigote form of Leishmania donovani LV82 expressing beta-lactamase infected in CD1 mouse macrophages after 72 hrs by nitrocefin-based spectrophotometric analysis; assay type: functional, organism-based; conditions: LV82, 72 h
Procedure, shortened: (§1)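 Intracellular amastigotes in macrophages; absorbance read-out with uninfected and infected control wells; IC50 from dose–response curves; mean ± SD of at least three determinations, each run in triplicate.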

Leishmania amazonensis = test: Antileishmanial activity against amastigote form of Leishmania amazonensis expressing beta-lactamase infected in CD1 mouse macrophages after 72 hrs by nitrocefin-based spectrophotometric analysis; assay type: functional, organism-based; procedure, shortened: as §1
J774 = test: Cytotoxicity against mouse J774 cells; assay type: cell-based
Procedure, shortened: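 J774 macrophages exposed to compounds; IC50 reported in nM as mean ± SD of at least three determinations.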

[2] = Selectivity index, ratio of IC50 for mouse J774 cells to IC50 for Leishmania donovani; assay type: toxicity, cell-based; conditions: J774 cells versus Leishmania donovani, read-out: Ratio IC50
Procedure, shortened: (§2)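 SI calculated as IC50 against J774 macrophages divided by IC50 against intracellular Leishmania, each IC50 from mean of at least three determinations.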

Mus musculus [3] = test: Toxicity in BALB/c mouse assessed as adverse effects at 30 mg/kg/day, ip administered for 5 days; assay type: organism-based; design: route intraperitoneal; conditions: in vivo, 120 h
Leishmania donovani [4] = test: Antileishmanial activity against promastigote form of Leishmania donovani LV82 infected in BALB/c mouse assessed as reduction in liver parasitemia at 30 mg/kg/day, ip administered for 5 days starting 1 week post-infection measured after 2 weeks relative to untreated control; assay type: functional; design: scale not given: the % may be the effect or the level left; conditions: route intraperitoneal
Procedure, shortened: (§3)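 Female BALB/c mice infected with L. donovani; treated daily for five days starting one week post infection, test agent ip in water, miltefosine orally at 10 mg/kg/day; liver parasitemia counted microscopically two weeks post infection; % reduction versus infected untreated controls; groups of four, mean ± SD; P<0.05 versus untreated.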

[5] = Selectivity index, ratio of IC50 for mouse J774 cells to IC50 for Leishmania amazonensis; assay type: toxicity, cell-based; conditions: J774 cells versus Leishmania amazonensis, read-out: Ratio IC50; procedure, shortened: as §2
Mus musculus [6] = test: Toxicity in BALB/c mouse assessed as hyperactivity at 30 mg/kg/day, ip measured from day 2 to 3; assay type: organism-based; design: route intraperitoneal; conditions: in vivo
Mus musculus [7] = test: Toxicity in BALB/c mouse assessed as tremors at 30 mg/kg/day, ip measured from day 2 to 3; assay type: organism-based; design: route intraperitoneal; conditions: in vivo
Mus musculus [8] = test: Toxicity in BALB/c mouse assessed as mortality at 30 mg/kg, ip measured within 24 hrs; assay type: organism-based; design: dose 30 mg/kg, route intraperitoneal; conditions: in vivo
Mus musculus [9] = test: Gastrointestinal toxicity in BALB/c mouse assessed as black and swollen stomach at 30 mg/kg, ip measured within 24 hrs by necroscopic analysis; assay type: organism-based; design: dose 30 mg/kg, route intraperitoneal; conditions: in vivo
Mus musculus [10] = test: Gastrointestinal toxicity in BALB/c mouse assessed as black and swollen colon at 30 mg/kg, ip measured within 24 hrs by necroscopic analysis; assay type: organism-based; design: dose 30 mg/kg, route intraperitoneal; conditions: in vivo
Mus musculus [11] = test: Gastrointestinal toxicity in BALB/c mouse assessed as black and swollen intestine at 30 mg/kg, ip measured within 24 hrs by necroscopic analysis; assay type: organism-based; design: dose 30 mg/kg, route intraperitoneal; conditions: in vivo
Leishmania donovani [12] = test: Antileishmanial activity against promastigote form of Leishmania donovani LV82 infected in BALB/c mouse assessed as reduction in liver parasitemia at 10 mg/kg/day, po administered for 5 days relative to untreated control; assay type: functional; design: scale not given: the % may be the effect or the level left; procedure, shortened: as §3

Q: Which IC50 (Leishmania donovani [1]) does the source give for `CC(C)Oc1cc(-c2ccc(-c3ccc(NC(=N)c4ccccn4)c(OC(C)C)c3)o2)ccc1NC(=N)c1ccccn1.CS(=O)(=O)O` here?
A: Its IC50 is 26 nM.

Q: What about the IC50 (Leishmania amazonensis) of the same molecule?
A: The IC50 was 290 nM.

Q: What about the IC50 (J774) of the same molecule?
A: The IC50 was 10000 nM.

Q: And the selectivity ratio [2]?
A: Its selectivity ratio is 385.

Q: What about the Activity (Mus musculus [3]) of the same molecule?
A: The Activity was “Non-toxic”.

Q: And the Activity (Leishmania donovani [4])?
A: Its Activity is 32%.

Q: Which IC50 (Leishmania donovani [1]) does the source give for `COc1cc(NC(=N)c2ccccn2)ccc1-c1ccc(-c2ccc(NC(=N)c3ccccn3)cc2OC(C)C)o1.CS(=O)(=O)O` here?
A: The IC50 was 7 nM.

Q: And the IC50 (Leishmania amazonensis)?
A: The IC50 was 110 nM.

Q: What about the IC50 (J774) of the same molecule?
A: Its IC50 is 14000 nM.

Q: And the selectivity ratio [2]?
A: The selectivity ratio was 2000.

Q: What about the selectivity ratio [5] of the same molecule?
A: Its selectivity ratio is 127.

Q: And the Activity (Mus musculus [6])?
A: Its Activity is “Toxic”.

Q: What about the Activity (Mus musculus [7]) of the same molecule?
A: The Activity was “Toxic”.

Q: Which IC50 (Leishmania donovani [1]) does the source give for `CS(=O)(=O)O.Cc1cc(NC(=N)c2ccccn2)ccc1-c1ccc(-c2ccc(NC(=N)c3ccccn3)cc2OC(C)C)o1` here?
A: The IC50 was 21 nM.

Q: What about the IC50 (Leishmania amazonensis) of the same molecule?
A: The IC50 was 49 nM.

Q: And the IC50 (J774)?
A: Its IC50 is 13000 nM.

Q: What about the selectivity ratio [2] of the same molecule?
A: Its selectivity ratio is 619.

Q: And the selectivity ratio [5]?
A: Its selectivity ratio is 265.

Q: And the Activity (Mus musculus [6])?
A: Its Activity is “Toxic”.

Q: And the Activity (Mus musculus [7])?
A: The Activity was “Toxic”.

Q: What does the source list for `CC(C)Oc1cc(NC(=N)c2ccccn2)ccc1-c1ccc(-c2ccc(NC(=N)c3ccccn3)cc2F)o1.CS(=O)(=O)O`?
A: IC50 (Leishmania donovani [1]): 150 nM; IC50 (Leishmania amazonensis): 190 nM; IC50 (J774): 27000 nM; selectivity ratio [2]: 180; selectivity ratio [5]: 142; Activity (Mus musculus [6]): Toxic; Activity (Mus musculus [7]): Toxic

Q: With `CC(C)Oc1cc(NC(=N)c2ccccn2)ccc1-c1ccc(-c2ccc(NC(=N)c3ccccn3)cc2)o1.CS(=O)(=O)O` as the molecule, how does the IC50 (Leishmania donovani [1]) read?
A: Its IC50 is 5.3 nM.

Q: And the IC50 (Leishmania amazonensis)?
A: Its IC50 is 93 nM.

Q: What about the IC50 (J774) of the same molecule?
A: Its IC50 is 11000 nM.

Q: And the selectivity ratio [2]?
A: The selectivity ratio was 2080.

Q: What about the selectivity ratio [5] of the same molecule?
A: Its selectivity ratio is 115.

Q: And the Activity (Mus musculus [8])?
A: The Activity was “Toxic”.

Q: And the Activity (Mus musculus [9])?
A: The Activity was “Toxic”.

Q: What about the Activity (Mus musculus [10]) of the same molecule?
A: Its Activity is “Toxic”.

Q: What about the Activity (Mus musculus [11]) of the same molecule?
A: The Activity was “Toxic”.

Q: With `C[C@@H]1[C@H](O)[C@@H](C)/C=C/C=C/C=C/C=C/C=C/C=C/C=C/[C@H](O[C@@H]2O[C@H](C)[C@@H](O)[C@H](N)[C@@H]2O)C[C@@H]2O[C@](O)(C[C@@H](O)C[C@@H](O)[C@H](O)CC[C@@H](O)C[C@@H](O)CC(=O)O[C@H]1C)C[C@H](O)[C@H]2C(=O)O` [AMPHOTERICIN B] as the molecule, how does the IC50 (Leishmania donovani [1]) read?
A: The IC50 was 45 nM.

Q: For `CCCCCCCCCCCCCCCCOP(=O)([O-])OCC[N+](C)(C)C` [MILTEFOSINE], which Activity (Leishmania donovani [12]) is on record?
A: The Activity was 96%.

Q: With `COc1cc([C@@H]2c3cc4c(cc3[C@H](O)[C@H]3COC(=O)[C@H]23)OCO4)cc(OC)c1OC` [PODOFILOX] as the molecule, how does the IC50 (J774) read?
A: The IC50 was 18 nM.
